In the library only some 2.5% were active in any assay of this set; here they are far more common.
MEKK2wt PB1 HTS – raises or lowers MEK5 binding to wildtype human MEKK2 PB1 domain. bead flow cytometry, Alexa488-MEK5 binding to MEKK2 WT; actives lie on both sides. binding response (% of control), % at 10 µM. actives 1.1% (n = 290,000). AID 1531. Q9Y2U5; in the data active means binding response below about 67% or above about 130%
MEKK3 PB1 HTS – MEKK3-MEK5 PB1 interaction, increase or decrease; AID 1529; binding response (% of control), % at 10 µM; bead-based flow cytometry, Alexa488-MEK5 binding to MEKK3; actives lie on both sides; 0 = blocked by unlabeled MEK5, 100 = vehicle; Q99759; actives 1.4% (n = 290,000);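 active means binding response more than 3 SD above or below the average of its plate-row segment, actives on both sides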;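 further: Alexa488 bead fluorescence after subtracting the streptavidin-only scavenger bead signal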
MEKK2 mut-MEK5 – signal of MEK5 binding to mutant human MEKK2 PB1 domain; bead flow cytometry, Alexa488-MEK5 binding to MEKK2 mutant; percent response, % at 10 µM; actives 0.35% (n = 290,000); AID 1530; in the data active means percent response above about 24%, passing the limit was not always enough
ABCG2 inh – inhibitors of human ABCG2 transporter, ABCB1 counter-screen | Q9UNQ0 | IgMXP3 cells, JC-1 efflux, flow cytometry | inhibition, % at 6.6 µM | actives 0.1% (n = 190,000) | AID 1325;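 active means inhibition above 80%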;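 further: 0% = DMSO and 100% = nicardipine control wells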
Target sequence (Q9UNQ0 whole entry, looked up): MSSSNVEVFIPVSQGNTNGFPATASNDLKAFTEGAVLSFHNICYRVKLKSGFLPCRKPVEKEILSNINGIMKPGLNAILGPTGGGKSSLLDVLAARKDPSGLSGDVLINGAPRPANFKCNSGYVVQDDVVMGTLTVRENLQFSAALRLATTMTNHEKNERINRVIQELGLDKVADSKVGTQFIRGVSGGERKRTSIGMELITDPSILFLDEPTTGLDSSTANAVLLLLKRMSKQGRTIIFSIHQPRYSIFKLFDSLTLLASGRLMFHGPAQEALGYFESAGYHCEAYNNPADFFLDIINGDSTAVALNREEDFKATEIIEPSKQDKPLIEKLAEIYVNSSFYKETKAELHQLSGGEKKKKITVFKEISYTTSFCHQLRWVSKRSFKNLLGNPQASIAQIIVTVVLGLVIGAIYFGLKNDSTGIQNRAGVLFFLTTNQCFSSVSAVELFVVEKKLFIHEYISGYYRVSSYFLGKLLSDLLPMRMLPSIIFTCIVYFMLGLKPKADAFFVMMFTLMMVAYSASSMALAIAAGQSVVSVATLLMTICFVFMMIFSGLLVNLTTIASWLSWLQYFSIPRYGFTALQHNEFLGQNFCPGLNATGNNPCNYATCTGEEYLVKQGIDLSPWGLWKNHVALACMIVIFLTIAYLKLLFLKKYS
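material = IgMXP3 (ABCG2) plus far-red-tagged CCRF-Adr (ABCB1) cells | amount = 3 million cells/mL, equal mix of both lines | also added = JC-1 transporter substrate | dosing = one concentration, 6.6 µM final | schedule = 10 min at 25 °C | measured by = flow cytometric JC-1 green MFI at 530 nm | read-out basis = percent efflux inhibition, scaled nicardipine 100% to DMSO 0%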
ABCB1 block – inhibitors of human ABCB1 transporter, ABCG2 counter-screen; P08183; CCRF-Adr cells, JC-1 efflux, flow cytometry; inhibition, % at 6.6 µM; actives 0.067% (n = 190,000); AID 1326; in the data active means inhibition above about 40%;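 further: 0% = vehicle and 100% = reference inhibitor; higher value means more JC-1 retained so stronger ABCB1 efflux block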
Efflux pump mplx – inhibitors of Candida antifungal efflux pumps expressed in yeast; S. cerevisiae Candida pump triplex, Nile Red efflux; inhibition, % at 10 µM; actives 0.44% (n = 330,000);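 active means plate passing quality check with inhibition over a set limit, or well fluorescence over plate mean plus 4 SD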;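 further: Nile Red retained in pooled yeast measured as flow cytometry median fluorescence; 0% = buffer negative control and 100% = Enniatin B positive control; higher means more Nile Red kept so more efflux inhibition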
MEKK2wt confirm – raises or lowers MEK5 binding to wildtype human MEKK2, retest; actives 2.4% (n = 5,900); shares compounds with MEKK3 PB1 HTS; binding response (% of control), % at 10 µM; AID 1892; bead flow cytometry, Alexa488-MEK5 binding to MEKK2 WT; actives lie on both sides; in the data active means binding response below about 16% or above about 210%; inactive means in between
MEKK2mut-MEK5 – signal of MEK5 binding to mutant human MEKK2, retest | shares compounds with MEKK3 PB1 HTS | bead flow cytometry, Alexa488-MEK5 binding to MEKK2 mutant | percent response, % at 10 µM | actives 2% (n = 5,900); in the data active means percent response mostly above about 71%, no sharp cut-off; inactive means mostly below about 38%;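 further: higher means compound restores mutant binding toward wildtype level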
MEKK3 confirm – MEKK3-MEK5 PB1 inhibition, single concentration confirmation; shares compounds with MEKK3 PB1 HTS; bead flow cytometry, Alexa488-MEK5 binding to MEKK3; active compounds read low; binding response (% of control), % at 10 µM; actives 1.8% (n = 5,900); AID 1894;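 active means binding response below 72% of control, or above a set upper limit, though filed actives all read lower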;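 further: 100% = DMSO only wells and 0% = binding blocked by excess unlabeled MEK5; lower values mean stronger disruption of MEK5 binding to MEKK3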
* marks the source's active call; other numbers are inactive results; [ ] = remark or other dose.

Results for Cc1c(C(=O)Nc2ccc(-c3nnc4n3CCCCC4)cc2)oc2ccc(Br)cc12 ?
MEKK2wt PB1 HTS: 1.0*[inhibitor]; MEKK3 PB1 HTS: 96; MEKK2 mut-MEK5: 4; ABCG2 inh: 3; ABCB1 block: 2; Efflux pump mplx: 0; MEKK2wt confirm: 133; MEKK2mut-MEK5: 13; MEKK3 confirm: 98

What do the screens show for `O=C(COC(=O)c1ccccc1NC(=O)c1ccco1)NCc1ccc2c(c1)OCO2`?
MEKK2wt PB1 HTS: 103; MEKK3 PB1 HTS: 98; MEKK2 mut-MEK5: 4; ABCG2 inh: 3; ABCB1 block: 0; Efflux pump mplx: 0

How did CCOc1ccccc1C(=O)Nc1cccc2ccccc12 do in these assays?
MEKK2wt PB1 HTS: 108; MEKK3 PB1 HTS: 109; MEKK2 mut-MEK5: 12; Efflux pump mplx: 0

What do the screens show for `CC(=O)Nc1ccccc1C(=O)C(=O)Nc1cccc(C(=O)NCc2ccccc2)c1`?
MEKK2wt PB1 HTS: 95; MEKK3 PB1 HTS: 96; MEKK2 mut-MEK5: -2; ABCG2 inh: 12; Efflux pump mplx: 0

How did Cc1ccc2nc(Cl)c(/C=N/Nc3nc(C)cc(C)n3)c(=O)n2c1 do in these assays?
MEKK2wt PB1 HTS: 99; MEKK3 PB1 HTS: 101; MEKK2 mut-MEK5: -1; ABCG2 inh: 32; ABCB1 block: 1; Efflux pump mplx: -1

Results for CCOC(=O)c1ccc(-n2c(C)nc3c(cnn3-c3ccccc3Cl)c2=O)cc1 ?
MEKK2wt PB1 HTS: 117; MEKK3 PB1 HTS: 124*; MEKK2 mut-MEK5: 5; ABCG2 inh: 4; ABCB1 block: 1; Efflux pump mplx: 0; MEKK2wt confirm: 96; MEKK2mut-MEK5: -7; MEKK3 confirm: 103

Results for COc1ccc(OCC(=O)NNC(=O)C(=O)N2CCCC2)cc1 ?
MEKK2wt PB1 HTS: 108; MEKK3 PB1 HTS: 121; MEKK2 mut-MEK5: 3; ABCG2 inh: 12; ABCB1 block: 0; Efflux pump mplx: 0

Results for COc1cc(-c2nc3cccc(C)n3c2NCC2CCCO2)ccc1O (centres undefined) ?
MEKK2wt PB1 HTS: 78; MEKK3 PB1 HTS: 97; MEKK2 mut-MEK5: -14; ABCG2 inh: 9; ABCB1 block: 1; Efflux pump mplx: 0

How did Cc1ccc(C(C(=O)NC2CCCC2)N(Cc2ccc(F)cc2)C(=O)c2csnn2)o1 (centres undefined) do in these assays?
MEKK2wt PB1 HTS: 3.0*[inhibitor]; MEKK3 PB1 HTS: 3.0*[inhibitor]; MEKK2 mut-MEK5: -16; ABCG2 inh: 1; ABCB1 block: 1; Efflux pump mplx: 0; MEKK2wt confirm: 96; MEKK2mut-MEK5: -9; MEKK3 confirm: 96

How did COCc1[nH][nH]c(=O)c1C=Nc1ccccc1 do in these assays?
ABCG2 inh: 0; ABCB1 block: 0; Efflux pump mplx: 0

Results for O=C(COc1ccc(C(=O)Nc2ccc(Cl)cc2)cc1)NCc1ccccc1 ?
MEKK2wt PB1 HTS: 109; MEKK3 PB1 HTS: 155*; MEKK2 mut-MEK5: 1; ABCG2 inh: 4; ABCB1 block: 0; Efflux pump mplx: 0; MEKK2wt confirm: 98; MEKK2mut-MEK5: 3; MEKK3 confirm: 102

Results for CC(C)C(C(=O)Nc1ccc(S(N)(=O)=O)cc1)N1C(=O)c2ccccc2C1=O (centres undefined) ?
MEKK2wt PB1 HTS: 70; MEKK3 PB1 HTS: 56*[inhibitor]; MEKK2 mut-MEK5: -10; ABCG2 inh: 7; ABCB1 block: 1; Efflux pump mplx: 0; MEKK2wt confirm: 96; MEKK2mut-MEK5: -4; MEKK3 confirm: 101

How did Cc1nc(-c2ccccn2)nc(SCC(=O)c2ccc(F)cc2)c1Cl do in these assays?
MEKK2wt PB1 HTS: 113; MEKK3 PB1 HTS: 134*; MEKK2 mut-MEK5: 31; Efflux pump mplx: 0; MEKK2wt confirm: 103; MEKK2mut-MEK5: -1; MEKK3 confirm: 97

How did Cc1ccccc1N(CC(=O)NCc1ccc2c(c1)OCO2)C(=O)CCC(=O)Nc1ccccn1 do in these assays?
MEKK2wt PB1 HTS: 86; MEKK3 PB1 HTS: 76*[inhibitor]; MEKK2 mut-MEK5: -11; ABCG2 inh: 2; ABCB1 block: 1; Efflux pump mplx: 0; MEKK2wt confirm: 100; MEKK2mut-MEK5: -6; MEKK3 confirm: 101

What do the screens show for `O[C@@H]1CN(Cc2ccc(-n3cccn3)cc2)CC[C@H]1N1CCN(c2ccccc2F)CC1`?
MEKK2wt PB1 HTS: 108; MEKK3 PB1 HTS: 106; MEKK2 mut-MEK5: 3; Efflux pump mplx: 0

How did O=C(Nc1ccc(Cl)c(Cl)c1)c1ccc(Cl)c(Cl)c1 do in these assays?
MEKK2wt PB1 HTS: 162*; MEKK3 PB1 HTS: 97; MEKK2 mut-MEK5: 56*; Efflux pump mplx: -1; MEKK2wt confirm: 142; MEKK2mut-MEK5: 16; MEKK3 confirm: 105

What do the screens show for `Cc1ccc(C(=O)N2CCCC(Nc3ccc(F)cc3)C2)cc1C` (centres undefined)?
MEKK2wt PB1 HTS: 100; MEKK3 PB1 HTS: 98; MEKK2 mut-MEK5: -5; Efflux pump mplx: 0

Results for CCC(C)NC(=O)CCC(=O)Nc1ccc2nc(N3CC(C)CC(C)C3)cc(C)c2c1 (centres undefined) ?
MEKK2wt PB1 HTS: 9.0*; MEKK3 PB1 HTS: 103; MEKK2 mut-MEK5: 90*; ABCG2 inh: 7; ABCB1 block: 2; Efflux pump mplx: 0; MEKK2wt confirm: 104; MEKK2mut-MEK5: -8; MEKK3 confirm: 100

How did OC1(c2ccc(Br)cc2)CCN(Cc2cccc(Br)c2)CC1 do in these assays?
MEKK2wt PB1 HTS: 134*; MEKK3 PB1 HTS: 109; MEKK2 mut-MEK5: 15; Efflux pump mplx: 0; MEKK2wt confirm: 130; MEKK2mut-MEK5: 17; MEKK3 confirm: 107

Results for Cc1nnsc1C(=O)NC1CCCc2c1cnn2-c1ccc(C(C)(C)C)cc1 (centres undefined) ?
MEKK2wt PB1 HTS: 96; MEKK3 PB1 HTS: 100; MEKK2 mut-MEK5: -1; Efflux pump mplx: 0

Results for CC(=O)c1ccc(NC(=O)COC(=O)CCN2C(=O)c3cccc([N+](=O)[O-])c3C2=O)cc1 ?
MEKK2wt PB1 HTS: 94; MEKK3 PB1 HTS: 91; MEKK2 mut-MEK5: -2; ABCG2 inh: 1; ABCB1 block: 0; Efflux pump mplx: 0

Results for O=C(CCl)c1ccc2c(c1)CCN2C(=O)C1CCCCC1 ?
MEKK2wt PB1 HTS: 97; MEKK3 PB1 HTS: 117; MEKK2 mut-MEK5: -7; ABCG2 inh: -3; ABCB1 block: -1; Efflux pump mplx: 0

What do the screens show for `Cn1c(SCC(=O)N2CCN(S(=O)(=O)c3ccc(Cl)cc3)CC2)nc2ccccc21`?
MEKK2wt PB1 HTS: 129; MEKK3 PB1 HTS: 133*; MEKK2 mut-MEK5: 8; ABCG2 inh: 1; ABCB1 block: 1; Efflux pump mplx: 0; MEKK2wt confirm: 102; MEKK2mut-MEK5: 6; MEKK3 confirm: 103
